Test results published in ChEMBL document CHEMBL1135391, “Anti-Helicobacter pylori agents. 5. 2-(Substituted guanidino)-4-arylthiazoles and aryloxazole analogues” (2002).
In brackets after ≈: the same amount, converted by molar mass.

How the values were obtained:
Helicobacter pylori [1] = experiment: Minimum inhibitory concentration required to inhibit macroscopic colonial growth of Helicobacter pylori; assay type: functional
In short: (§1)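 Agar dilution against 10 H. pylori strains (8001, 8003, 8004, 8007, 8008, 8009, 8011, 9005, FP1530, FP1532). Strains precultured 3 days at 37 °C on Brucella agar with 3% horse serum and 2% starch, then adjusted to McFarland No. 1. A 10²-fold dilution was spotted onto Brucella agar with 7% lysed horse blood and 2-fold drug dilutions. Plates incubated 3 days at 37 °C under 10% CO2. MIC is the lowest concentration preventing visible colonies; mean and range span the 10 strains.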

Helicobacter pylori [2] = experiment: Minimum inhibitory concentration required to inhibit macroscopic colonial growth of Helicobacter pylori; ranges from (0.00625-0.1); assay type: functional; in short: as §1
Cavia porcellus [3] = species: Cavia porcellus; experiment: Inhibition of histamine-stimulated chronotropic response in isolated guinea pig right atrium at 1*10e-6 g/mL; assay type: functional, Cardiac atrium
In short: (§2)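 Guinea pig atrial strip in Thyrode solution at 30 °C, gassed with 95% O2-5% CO2, initial tension 0.3-0.6 g. Beating rate recorded. Histamine hydrochloride 1 × 10⁻⁶ g/mL was given first. After washout, test compound at 1 × 10⁻⁶ g/mL was added 30 min later. Percent inhibition compares histamine-induced rate increases before and 30 min after compound.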

Rattus norvegicus [4] = experiment: Inhibition of histamine-stimulated gastric acid secretion in lumen-perfused stomach of anesthetized rats after 1 mg/kg iv administration; assay type: functional
In short: (§3)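 Male Sprague-Dawley rats, about 250 g, fasted 24 h and anesthetized with urethane 1.25 g/kg ip. Stomach lumen perfused with saline, perfusate titrated with 25 mM NaOH. Acid secretion was driven by iv histamine infusion at 3 mg/kg/h. At plateau, compound 1 mg/kg iv. Read-out is maximal inhibition of acid output, n = 2.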

Helicobacter pylori [5] = experiment: Minimum inhibitory concentration required to inhibit macroscopic colonial growth of Helicobacter pylori; ranges from (0.2-1.56); assay type: functional; in short: as §1
Helicobacter pylori [6] = experiment: Minimum inhibitory concentration required to inhibit macroscopic colonial growth of Helicobacter pylori; ranges from (6.25-25); assay type: functional; in short: as §1
Rattus norvegicus [7] = experiment: Inhibition of histamine-stimulated gastric acid secretion in lumen-perfused stomach of anesthetized rats; assay type: functional; in short: as §3
Cavia porcellus [8] = species: Cavia porcellus; experiment: Inhibition of histamine-stimulated chronotropic response in isolated guinea pig right atrium; assay type: functional, Cardiac atrium; in short: as §2
Helicobacter pylori [9] = experiment: Minimum inhibitory concentration required to inhibit macroscopic colonial growth of Helicobacter pylori; ranges from (0.025-0.1); assay type: functional; in short: as §1
Helicobacter pylori [10] = experiment: Minimum inhibitory concentration required to inhibit macroscopic colonial growth of Helicobacter pylori; ranges from (0.2-0.78); assay type: functional; in short: as §1
Helicobacter pylori [11] = experiment: Minimum inhibitory concentration required to inhibit macroscopic colonial growth of Helicobacter pylori; ranges from (0.78-6.25); assay type: functional; in short: as §1
Helicobacter pylori [12] = experiment: Minimum inhibitory concentration required to inhibit macroscopic colonial growth of Helicobacter pylori; ranges from (0.78-1.56); assay type: functional; in short: as §1
Helicobacter pylori [13] = experiment: Minimum inhibitory concentration required to inhibit macroscopic colonial growth of Helicobacter pylori; ranges from (3.13-12.5); assay type: functional; in short: as §1
Helicobacter pylori [14] = experiment: Minimum inhibitory concentration required to inhibit macroscopic colonial growth of Helicobacter pylori; ranges from (0.05-0.2); assay type: functional; in short: as §1
Helicobacter pylori [15] = experiment: Minimum inhibitory concentration required to inhibit macroscopic colonial growth of Helicobacter pylori; ranges from (3.13-6.25); assay type: functional; in short: as §1
Helicobacter pylori [16] = experiment: Minimum inhibitory concentration required to inhibit macroscopic colonial growth of Helicobacter pylori ranges from (6.25-12.5); assay type: functional; in short: as §1
Cavia porcellus [17] = species: Cavia porcellus; experiment: Inhibition of histamine-stimulated chronotropic response in isolated guinea pig right atrium at 1*10e-4 g/mL; assay type: functional, Cardiac atrium
Helicobacter pylori [18] = experiment: Minimum inhibitory concentration required to inhibit macroscopic colonial growth of Helicobacter pylori;ranges from (0.003-0.025); assay type: functional; in short: as §1
Helicobacter pylori [19] = experiment: Minimum inhibitory concentration required to inhibit macroscopic colonial growth of Helicobacter pylori; ranges from (0.1-0.78); assay type: functional; in short: as §1
Helicobacter pylori [20] = experiment: Minimum inhibitory concentration required to inhibit macroscopic colonial growth of Helicobacter pylori;ranges from (0.10-0.78); assay type: functional; in short: as §1
Helicobacter pylori [21] = experiment: Minimum inhibitory concentration required to inhibit macroscopic colonial growth of Helicobacter pylori; ranges from (0.2-3.13); assay type: functional; in short: as §1
Helicobacter pylori [22] = experiment: Minimum inhibitory concentration required to inhibit macroscopic colonial growth of Helicobacter pylori; ranges from (0.0125-0.1); assay type: functional; in short: as §1
Helicobacter pylori [23] = experiment: Minimum inhibitory concentration required to inhibit macroscopic colonial growth of Helicobacter pylori; ranges from (0.025-0.39); assay type: functional; in short: as §1
Helicobacter pylori [24] = experiment: Minimum inhibitory concentration required to inhibit macroscopic colonial growth of Helicobacter pylori; ranges from (0.39-6.25); assay type: functional; in short: as §1
Helicobacter pylori [25] = experiment: Minimum inhibitory concentration required to inhibit macroscopic colonial growth of Helicobacter pylori; ranges from(1.56-25); assay type: functional; in short: as §1
Helicobacter pylori [26] = experiment: microbe, parasite or virus in culture
Helicobacter pylori [27] = experiment: Minimum inhibitory concentration required to inhibit macroscopic colonial growth of Helicobacter pylori; ranges from (1.56-12.5); assay type: functional; in short: as §1
Helicobacter pylori [28] = experiment: Minimum inhibitory concentration required to inhibit macroscopic colonial growth of Helicobacter pylori; ranges from (3.13-[…]); assay type: functional; in short: as §1
Helicobacter pylori [29] = experiment: Minimum inhibitory concentration required to inhibit macroscopic colonial growth of Helicobacter pylori; ranges from ([…]-6.25); assay type: functional; in short: as §1

## BISMUTH SUBCITRATE
Helicobacter pylori [1]
  MIC: 18 µg/mL

## CC1(C)S[C@@H]2[C@H](NC(=O)[C@H](N)c3ccc(O)cc3)C(=O)N2[C@H]1C(=O)O [AMOXICILLIN]
Helicobacter pylori [2]
  MIC: 0.021 µg/mL (≈ 0.0575 µM)

## CCCC/N=C(\N)Nc1nc(-c2csc(CNC(C)=O)n2)cs1
Cavia porcellus [3]
  Inhibition: 85%
Rattus norvegicus [4]
  inhibition in vivo at 1 mg/kg: 50%
Helicobacter pylori [5]
  MIC: 0.52 µg/mL (≈ 1.48 µM)

## CCCC/N=C(\N)Nc1nc(-c2ccc(CNC(C)=O)o2)co1
Cavia porcellus [3]
  Inhibition: 82%
Rattus norvegicus [4]
  inhibition in vivo at 1 mg/kg: 51%
Helicobacter pylori [6]
  MIC: 19.3 µg/mL (≈ 60.4 µM)

## CNC(=C[N+](=O)[O-])NCCSCc1ccc(CN(C)C)o1 [RANITIDINE]
Helicobacter pylori [1]
  MIC: > 1600 µg/mL
Rattus norvegicus [7]
  Inhibition: 72%
Cavia porcellus [8]
  Inhibition: 44%

## COc1ccccc1CC/N=C(\N)Nc1nc(-c2cccc(CNC(C)=O)n2)cs1
Cavia porcellus [3]
  Inhibition: 78%
Rattus norvegicus [4]
  inhibition in vivo at 1 mg/kg: 65%
Helicobacter pylori [9]
  MIC: 0.037 µg/mL (≈ 0.0872 µM)

## COc1ccc(CC/N=C(\N)Nc2nc(-c3cccc(CNC(C)=O)n3)cs2)cc1
Cavia porcellus [3]
  Inhibition: 24%
Rattus norvegicus [4]
  inhibition in vivo at 1 mg/kg: 18%
Helicobacter pylori [10]
  MIC: 0.42 µg/mL (≈ 0.989 µM)

## CCC/N=C(\N)Nc1nc(-c2cccc(CNC(C)=O)n2)cs1
Helicobacter pylori [11]
  MIC: 2.9 µg/mL (≈ 8.72 µM)

## CSCC/N=C(\N)Nc1nc(-c2cccc(CNC(C)=O)n2)cs1
Helicobacter pylori [12]
  MIC: 1.1 µg/mL (≈ 3.02 µM)

## COCC/N=C(\N)Nc1nc(-c2cccc(CNC(C)=O)n2)cs1
Helicobacter pylori [13]
  MIC: 6.7 µg/mL (≈ 19.2 µM)

## CC(=O)NCc1cccc(-c2csc(NC(=N)NCCc3ccccc3)n2)n1
Cavia porcellus [3]
  Inhibition: 71%
Rattus norvegicus [4]
  Inhibition: 50%
Helicobacter pylori [14]
  MIC: 0.1 µg/mL (≈ 0.253 µM)

## CC(=O)NCc1cccc(-c2csc(N/C(N)=N/CCN(C)C)n2)n1
Helicobacter pylori [1]
  MIC: > 100 µg/mL

## COc1ccccc1CC/N=C(\N)Nc1nc(-c2cc(CNC(C)=O)on2)cs1
Cavia porcellus [3]
  Inhibition: <10%
Helicobacter pylori [15]
  MIC: 4.4 µg/mL (≈ 10.6 µM)

## CCCC/N=C(\N)Nc1nc(-c2nc(CNC(C)=O)no2)cs1
Cavia porcellus [3]
  Inhibition: <10%
Helicobacter pylori [13]
  MIC: 10.9 µg/mL (≈ 32.3 µM)

## COc1ccccc1CC/N=C(\N)Nc1nc(-c2c[nH]c(CNC(C)=O)n2)cs1
Helicobacter pylori [16]
  MIC: 10.2 µg/mL (≈ 24.7 µM)

## CC(=O)NCc1cccc(-c2csc(N/C(N)=N/CCC(C)C)n2)n1
Cavia porcellus [3]
  Inhibition: 80%
Rattus norvegicus [4]
  inhibition in vivo at 1 mg/kg: 86%
Helicobacter pylori [14]
  MIC: 0.1 µg/mL (≈ 0.277 µM)

## COc1ccccc1CC/N=C(\N)Nc1nc(-c2ccc(CNC(C)=O)s2)cs1
Cavia porcellus [17]
  Inhibition: <10%
Helicobacter pylori [18]
  MIC: 0.0065 µg/mL (≈ 0.0151 µM)

## CCCC/N=C(\N)Nc1nc(-c2ccc(CNC(C)=O)s2)cs1
Helicobacter pylori [19]
  MIC: 0.32 µg/mL (≈ 0.91 µM)
Cavia porcellus [17]
  Inhibition: <10%

## CC(=O)NCc1cccc(-c2csc(NC(=N)NCC(F)(F)F)n2)n1
Helicobacter pylori [6]
  MIC: 13.4 µg/mL (≈ 36 µM)

## COc1ccccc1CC/N=C(\N)Nc1nc(-c2cccc(CNC(C)=O)c2)co1
Cavia porcellus [3]
  Inhibition: 65%
Rattus norvegicus [4]
  inhibition in vivo at 1 mg/kg: 40%
Helicobacter pylori [20]
  MIC: 0.3 µg/mL (≈ 0.736 µM)

## COc1ccccc1CC/N=C(\N)Nc1nc(-c2ncc(CNC(C)=O)o2)cs1
Cavia porcellus [3]
  Inhibition: 37%
Rattus norvegicus [4]
  inhibition in vivo at 1 mg/kg: 50%
Helicobacter pylori [21]
  MIC: 1.1 µg/mL (≈ 2.65 µM)

## COc1ccccc1CC/N=C(\N)Nc1nc(-c2csc(CNC(C)=O)n2)cs1
Cavia porcellus [3]
  Inhibition: 30%
Rattus norvegicus [4]
  inhibition in vivo at 1 mg/kg: 23%
Helicobacter pylori [22]
  MIC: 0.043 µg/mL (≈ 0.0999 µM)

## COc1cccc(CC/N=C(\N)Nc2nc(-c3cccc(CNC(C)=O)n3)cs2)c1
Cavia porcellus [3]
  Inhibition: 83%
Rattus norvegicus [4]
  inhibition in vivo at 1 mg/kg: 68%
Helicobacter pylori [23]
  MIC: 0.14 µg/mL (≈ 0.33 µM)

## CCCC/N=C(\N)Nc1nc(-c2cccc(CNC(C)=O)c2)co1
Cavia porcellus [3]
  Inhibition: 93%
Rattus norvegicus [4]
  inhibition in vivo at 1 mg/kg: 60%
Helicobacter pylori [24]
  MIC: 1.92 µg/mL (≈ 5.83 µM)

## Cc1ncc([N+](=O)[O-])n1CCO [METRONIDAZOLE]
Helicobacter pylori [25]
  MIC: 5.4 µg/mL (≈ 31.6 µM)

## CCCC/N=C(\N)Nc1nc(-c2ccnc(CNC(C)=O)n2)cs1
Cavia porcellus [3]
  Inhibition: <10%
Helicobacter pylori [15]
  MIC: 4.1 µg/mL (≈ 11.8 µM)

## CN/C(=N\CCSCc1nc[nH]c1C)NC#N [CIMETIDINE]
Cavia porcellus [3]
  Inhibition: 43%
Rattus norvegicus [4]
  inhibition in vivo at 1 mg/kg: 53%
Helicobacter pylori [26]
  MIC: 1130 µg/mL (≈ 4480 µM)

## CC/N=C(\N)Nc1nc(-c2cccc(CNC(C)=O)n2)cs1
Helicobacter pylori [27]
  MIC: 4.7 µg/mL (≈ 14.8 µM)

## CC(=O)NCC/N=C(\N)Nc1nc(-c2cccc(CNC(C)=O)n2)cs1
Helicobacter pylori [6]
  MIC: 11.5 µg/mL (≈ 30.6 µM)

## CCCC/N=C(\N)Nc1nc(-c2cccc(CNC(C)=O)n2)cs1
Cavia porcellus [3]
  Inhibition: 100%
Rattus norvegicus [4]
  inhibition in vivo at 1 mg/kg: 76%
Helicobacter pylori [5]
  MIC: 0.59 µg/mL (≈ 1.7 µM)

## CC[C@H]1OC(=O)[C@H](C)[C@@H](O[C@H]2C[C@@](C)(OC)[C@@H](O)[C@H](C)O2)[C@H](C)[C@@H](O[C@@H]2O[C@H](C)C[C@H](N(C)C)[C@H]2O)[C@](C)(OC)C[C@@H](C)C(=O)[C@H](C)[C@@H](O)[C@]1(C)O [CLARITHROMYCIN]
Helicobacter pylori [1]
  MIC: 0.057 µg/mL (≈ 0.0762 µM)

## C/N=C(\N)Nc1nc(-c2cccc(CNC(C)=O)n2)cs1
Helicobacter pylori [28]
  MIC: 5.1 µg/mL (≈ 16.8 µM)

## CCCC/N=C(\N)Nc1nc(-c2cccc(CNC(C)=O)n2)co1
Cavia porcellus [3]
  Inhibition: 81%
Rattus norvegicus [4]
  inhibition in vivo at 1 mg/kg: 92%
Helicobacter pylori [29]
  MIC: 3.9 µg/mL (≈ 11.8 µM)
